From ChEMBL document CHEMBL1144854, “Synthesis and biological evaluation of novel 6-substituted 5-alkyl-2-(arylcarbonylmethylthio)pyrimidin-4(3H)-ones as potent non-nucleoside HIV-1 reverse transcriptase inhibitors” (Bioorg Med Chem, 2008) come the findings set out here.

The source made the active and inactive calls. No cut-off for these calls is given here.

A short description of data set [1]: Cytotoxicity against human MT4 cells. It is filed as cell-based. In outline: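 Uninfected MT-4 cells were run in parallel with the antiviral plates: serial compound concentrations from 50 mM DMSO stocks, 4 days at 37 °C, viability by MTT. CC50 is the concentration cutting viability by 50%, as the mean of ≥2 separate experiments.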
Data set [2] relates to Human immunodeficiency virus 2. The data set is described as follows: Antiviral activity against HIV2 ROD infected in MT4 cells by MTT. To be noted: Human immunodeficiency virus 2, ROD. It is filed as functional, organism-based. The method in brief: (§1)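 MT-4 cells at 1 × 10^5 cells/mL were infected at MOI 0.02 with virus stocks pre-titrated in MT-4 cells (CCID50) and immediately plated onto serial compound dilutions. Compound stocks were 50 mM in DMSO. Viable cells were counted by MTT after 4 days at 37 °C. EC50 is the concentration giving 50% protection from viral cytopathicity, as the mean of ≥2 separate experiments.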

The nature of data set [3]: Selectivity index, ratio of CC50 for human MT4 cells to EC50 for HIV1 3B. The class given is functional.
Data set [4] concerns Human immunodeficiency virus 1. The data set is described as follows: Antiviral activity against HIV1 3B infected in MT4 cells by MTT. To be noted: Human immunodeficiency virus 1, 3B. It is filed as functional, organism-based. The method in brief: as §1
The test system of data set [5] is Human immunodeficiency virus 1. The data set is described as follows: Antiviral activity against HIV1 RES056 infected in MT4 cells by MTT. It is filed as functional, organism-based. The settings on record: Human immunodeficiency virus 1, RES056, MT4. The method in brief: as §1
Data set [6] is described as follows: Selectivity index, ratio of CC50 for human MT4 cells to EC50 for HIV1 RES056.
For another data set, the system named is MT4. Described as above.

For the compound `CCc1c(Cc2cc(C(F)(F)F)cc(C(F)(F)F)c2)nc(SCC(=O)c2ccc(OC)cc2)[nH]c1=O`, in data set [1], the CC50 is > 236 µM. Further, the EC50 in data set [2] was > 236 µM; in data set [4] it was 0.79 µM. Further, in data set [3], the “Ratio CC50/EC50” value is listed as >299.
In the case of `COc1ccc(C(=O)CSc2nc(Cc3ccccc3Br)c(C)c(=O)[nH]2)cc1`, the CC50 in data set [1] was > 272 µM. Moreover, the EC50 in data set [2] is > 272 µM; in data set [4], 0.63 µM. The “Ratio CC50/EC50” value in data set [3] was >432.
`CCc1c(Cc2ccccc2Br)nc(SCC(=O)c2ccc(OC)cc2)[nH]c1=O` returned a 50% cytotoxic concentration (CC50) in data set [1] of 187 µM. For the same compound, the EC50 was > 187 µM in data set [2] and 0.04 µM in data set [4]. For the same compound, in data set [3], the “Ratio CC50/EC50” value turned out to be 4675.
For `CCc1c(Cc2ccc(-c3ccccc3)cc2)nc(SCC(=O)c2ccc(OC)cc2)[nH]c1=O`, the CC50 in data set [1] was > 266 µM. Also, the EC50 in data set [2] and in data set [4] was > 266 µM each time.
For `COc1ccc(C(=O)CSc2nc(Cc3cc(C(F)(F)F)cc(C(F)(F)F)c3)c(C)c(=O)[nH]2)cc1`, the 50% cytotoxic concentration (CC50) in data set [1] is > 242 µM. The EC50 in data set [2] was > 242 µM; in data set [4] it was 46.1 µM. The “Ratio CC50/EC50” value in data set [3] is reported as >5.
As to `CCc1c(Cc2cccc(Br)c2)nc(SCC(=O)c2ccc(OC)cc2)[nH]c1=O`, in data set [1], half-maximal cytotoxicity (CC50) was put at 142 µM. The EC50 in data set [2] was > 142 µM; in data set [4], 0.16 µM. The “Ratio CC50/EC50” value in data set [3] is given as 887.
For `CCc1c(Cc2cc(C)cc(C)c2)nc(SCC(=O)c2ccccc2)[nH]c1=O`, the CC50 in data set [1] is > 318 µM. The EC50 in data set [2] came out at 154 µM; in data set [5] it was 19.8 µM; in data set [4], 0.01 µM. Further, the “Ratio CC50/EC50” value in data set [3] is >31800; in data set [6] it was >16.
Turning to `CCc1c(Cc2ccc(Br)cc2)nc(SCC(=O)c2ccc(OC)cc2)[nH]c1=O`, the CC50 in data set [1] was > 264 µM. Besides, the EC50 in data set [2] is > 264 µM; in data set [4], 7.94 µM. The “Ratio CC50/EC50” value in data set [3] was >33.
For the compound `CC(C)Nc1cccnc1N1CCN(C(=O)c2cc3cc(NS(C)(=O)=O)ccc3[nH]2)CC1` [DELAVIRDINE], in data set [1], the CC50 is > 3.62 µM. In addition, the “Ratio CC50/EC50” value in data set [3] was >50. Further, the values for the half-maximal effective concentration (EC50) in data set [5] and in data set [4] were > 3.62 µM and 0.072 µM, respectively.
In data set [1], `COc1ccc(C(=O)CSc2nc(Cc3cccc(O)c3)c(C)c(=O)[nH]2)cc1` yielded a CC50 of 70 µM. Further, the EC50 in data set [2] was > 59 µM; in data set [4] it was 4.44 µM. For the same compound, the “Ratio CC50/EC50” value in data set [3] came to 16.
In the case of `COc1ccc(C(=O)CSc2nc(C(c3ccccc3)c3ccccc3)c(C)c(=O)[nH]2)cc1`, the CC50 in data set [1] is > 274 µM. For the same compound, the EC50 in data set [2] was > 274 µM; in data set [4], 1.38 µM. In addition, in data set [3], the “Ratio CC50/EC50” value was >199.
`COc1ccc(C(=O)CSc2nc(Cc3ccc(Br)cc3)c(C)c(=O)[nH]2)cc1`: the CC50 in data set [1] was > 272 µM. Also, the results for the half-maximal effective concentration (EC50) in data set [2] and in data set [4] were ≥ 226 µM and 8.97 µM, respectively. For the same compound, the “Ratio CC50/EC50” value in data set [3] is given as >30.
With `Cc1cn([C@H]2C[C@H](N=[N+]=[N-])[C@@H](CO)O2)c(=O)[nH]c1=O` [ZIDOVUDINE], the 50% cytotoxic concentration (CC50) in data set [1] is > 93.5 µM. The “Ratio CC50/EC50” value is given as >17990 in data set [3] and >15592 in data set [6]. The values for the EC50 in data set [5] and in data set [4] were 0.006 µM and 0.005 µM, respectively.
Take `COc1ccc(C(=O)CSc2nc(Cc3c(Cl)cccc3Cl)c(C)c(=O)[nH]2)cc1`: the CC50 in data set [1] is > 278 µM. The results for the EC50 in data set [2] and in data set [4] were > 278 µM and 0.044 µM, respectively. In data set [3], the “Ratio CC50/EC50” value is >6318.
Regarding `O=C1Nc2ccc(Cl)cc2C(C#CC2CC2)(C(F)(F)F)O1` (single isomer, unassigned) [EFAVIRENZ], the half-maximal cytotoxic concentration (CC50) in data set [1] was > 6.34 µM.
As for `CCc1c(C(c2ccccc2)c2ccccc2)nc(SCC(=O)c2ccc(OC)cc2)[nH]c1=O`, in data set [1], the CC50 was > 266 µM. In addition, the EC50 in data set [2] was > 266 µM; in data set [4], 3.49 µM. In data set [3], the “Ratio CC50/EC50” value is recorded as >76.
For the compound `COc1ccc(C(=O)CSc2nc(Cc3cccc(Br)c3)c(C)c(=O)[nH]2)cc1`, the CC50 in data set [1] is ≥ 196 µM. For the same compound, the EC50 is 203 µM in data set [2] and 0.89 µM in data set [4]. For the same compound, the “Ratio CC50/EC50” value in data set [3] is recorded as “>=220”.
Consider `CCc1c(Cc2cc(C)cc(C)c2)nc(SCC(=O)c2ccc(OC)cc2)[nH]c1=O`, for which the CC50 in data set [1] is ≥ 239 µM. In addition, the results for the EC50 in data set [2], in data set [5] and in data set [4] were 52.8 µM, > 239 µM and 0.018 µM, respectively. In addition, in data set [3], the “Ratio CC50/EC50” value was “>=13278”.
On to `COc1ccc(C(=O)CSc2nc(Cc3cc(C)cc(C)c3)c(C)c(=O)[nH]2)cc1`, for which, in data set [1], the CC50 is > 308 µM. Also, the results for the concentration giving a half-maximal response (EC50) in data set [2], in data set [5] and in data set [4] were 60.6 µM, > 308 µM and 0.054 µM, respectively. For the same compound, the “Ratio CC50/EC50” value in data set [3] is given as >5704. Besides, the outcome in the data set on MT4 was inactive.
For `Cc1c(Cc2cccc3ccccc23)nc(SCC(=O)c2ccccc2)[nH]c1=O`, the CC50 in data set [1] was ≥ 305 µM. Besides, the EC50 was ≥ 42.2 µM in data set [2] and 0.22 µM in data set [4]. In addition, in data set [3], the “Ratio CC50/EC50” value is listed as “>=1386”.
